Assay results as given in ChEMBL document CHEMBL4251649, “Discovery and optimization of phthalazinone derivatives as a new class of potent dengue virus inhibitors” (Eur J Med Chem, 2018).

Tests used:
[1] = Cytotoxicity against human HuH7 cells assessed as reduction in cell viability after 48 hrs by MTT assay; type: cell-based, Huh-7
Procedure, shortened: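 The Huh7 cells were seeded and treated with compound in the same way as the antiviral assay, and viability was read by MTT reduction. CC50 is the compound concentration that lowered the readout to half of the no-compound control.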

[2] = Selectivity index, CC50 for human HuH7 cells to IC50 for DENV2 D2Y98P; type: toxicity; details: read-out: Ratio CC50/IC50
Procedure, shortened: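 SI is calculated as CC50 (MTT cytotoxicity in Huh7) divided by IC50 (qRT-PCR of DENV-2 D2Y98P supernatant RNA, Huh7, MOI 2, 48 h).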

dengue virus type 2 = test: Antiviral activity against DENV2 D2Y98P infected in human HuH7 cells assessed as inhibition of viral RNA replication incubated for 48 hrs by qRT-PCR method; type: functional, organism-based; details: Huh-7, 48 h
Procedure, shortened: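 Huh7 cells (4×10^4/well, 2% FBS DMEM, overnight) infected with DENV-2 D2Y98P at MOI 2 for 2 h, washed, then given compound in fresh medium; after 48 h the supernatant viral genomic RNA was extracted and quantified by one-step qRT-PCR; IC50 and IC90 were taken as 50% and 90% inhibition of RNA replication.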

Mus musculus [3] = test: Plasma clearance in CD-1 mouse at 2 mg/kg, iv; type: ADME, organism-based; details: in vivo
Procedure, shortened: (§1)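 Male CD-1 mice (18–22 g, n=3/group), fasted 12 h, were given 2 mg/kg IV. Femoral-vein blood (EDTA) was collected at 3 min, 0.25, 0.75, 2, 4, 8 and 24 h. Plasma was mixed with methanol:acetonitrile (1:1), stored at -20°C, and analysed by non-compartmental methods.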

Mus musculus [4] = test: Volume of distribution at steady state in CD-1 mouse at 2 mg/kg, iv; type: ADME, organism-based; details: in vivo; procedure, shortened: as §1
[5] = Tmax in CD-1 mouse at 10 mg/kg, po; type: ADME, organism-based; details: in vivo
Procedure, shortened: (§2)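 Male CD-1 mice (18–22 g, n=3/group), fasted 12 h and fed 2 h after dosing, received 10 mg/kg orally. Femoral-vein blood (EDTA) was drawn at 0.25, 0.5, 1, 2, 4, 8 and 24 h. Plasma was mixed with methanol:acetonitrile (1:1) and stored at -20°C. Parameters came from non-compartmental analysis.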

Mus musculus [6] = test: Half life in CD-1 mouse at 2 mg/kg, iv; type: ADME, organism-based; details: in vivo; procedure, shortened: as §1
[7] = Half life in CD-1 mouse at 10 mg/kg, po; type: ADME, organism-based; details: in vivo; procedure, shortened: as §2
[8] = Cmax in CD-1 mouse at 10 mg/kg, po; type: ADME, organism-based; design: dose 10 mg/kg, route oral; details: in vivo; procedure, shortened: as §2
Mus musculus [9] = test: AUClast in CD-1 mouse at 2 mg/kg, iv; type: ADME, organism-based; design: dose 2 mg/kg, time 0 - last, route intravenous; details: in vivo; procedure, shortened: as §1
[10] = AUClast in CD-1 mouse at 10 mg/kg, po; type: ADME, organism-based; design: dose 10 mg/kg, time 0 - last, route oral; details: in vivo; procedure, shortened: as §2
[11] = Oral bioavailability in CD-1 mouse at 10 mg/kg; type: ADME, organism-based; details: in vivo; procedure, shortened: as §2

Row | Structure (SMILES) | CC50 at 48 h [1] [µM] | selectivity ratio [2] | IC50 (dengue virus type 2) [µM] | IC90 (dengue virus type 2) [µM] | other results
1 | CN(C)CCCCNC(=O)Nc1ccc(Cn2nc(-c3ccc(F)cc3)c3ccccc3c2=O)cc1 | 46.6 | 10.7 |  |  | 
2 | CCCCOC(=O)Nc1ccc(Cn2nc(-c3ccc(F)cc3)c3ccccc3c2=O)cc1 | 19.5 | 14.3 |  |  | 
3 | COc1ccc(-c2nn(Cc3ccc(NC(=O)OCCCCN(C)C)cc3)c(=O)c3ccccc23)cc1 | 20.3 | 10.5 | 1.94 | 5.88 | 
4 | CN(C)CCCCOC(=O)Nc1ccc(Cn2nc(-c3ccccc3)c3ccccc3c2=O)cc1 | 16 | 5.99 | 2.68 | 6.09 | 
5 | CC(c1ccc(NC(=O)OCCCCN(C)C)cc1)n1nc(-c2ccc(F)cc2)c2ccccc2c1=O (configuration not stated) | 15.2 | 11.9 | 1.27 | 5.57 | 
6 | CN(C)CCCCOC(=O)Nc1ccc(Cn2nc(-c3ccncc3)c3ccccc3c2=O)cc1 | 62.7 | 2.7 | 22.9 | 40.9 | 
7 | CN(C)CCCCOC(=O)Nc1ccc(Cn2nc(-c3cccc(C(F)(F)F)c3)c3ccccc3c2=O)cc1 | 11.6 | 89.2 | 0.13 | 1.15 | CL (Mus musculus [3]): 0.833 mL/min/kg; Vdss (Mus musculus [4]): 17.137 L/kg; Tmax [5]: 8 h; t1/2 (Mus musculus [6]): 4.33 h; half-life [7]: 2.91 h; Cmax [8]: 94.5 ng/mL; AUClast (Mus musculus [9]): 505 ng·h/mL; AUC(0-t) [10]: 883 ng·h/mL; bioavailability [11]: 34.9%
8 | COc1ccccc1-c1nn(Cc2ccc(NC(=O)OCCCCN(C)C)cc2)c(=O)c2ccccc12 | 44.8 | 32 | 1.4 | 5.44 | 
9 | CN(C)CCCCOC(=O)Nc1ccc(Cn2nc(-c3ccc(F)cc3)c3ccccc3c2=O)cc1 | 19 | 30.7 | 0.62 | 4.27 | 
10 | Nc1ccc(Cn2nc(-c3ccc(F)cc3)c3ccccc3c2=O)cc1 | > 80 | > 4 | 20 | > 80 | 
11 | COc1cccc(-c2nn(Cc3ccc(NC(=O)OCCCCN(C)C)cc3)c(=O)c3ccccc23)c1 | 17.6 | 51.8 | 0.34 | 1.58 | 
12 | CN(C)CCCCOC(=O)Nc1ccc(Cn2nc(-c3cccc(F)c3)c3ccccc3c2=O)cc1 | 37.4 | 24.7 | 1.51 | 8.24 | 
13 | CN(C)CCCCOC(=O)Nc1ccc(Cn2nc(-c3cncnc3)c3ccccc3c2=O)cc1 | 65.3 | 109 | 0.6 | 62.4 | 
